This excerpt belongs to a sample that is enriched for hits.
T cruzi HTS = inhibitors of intracellular Trypanosoma cruzi; intracellular Trypanosoma cruzi in host cells, plate reader; activity score (inhibition), % at 5.01 µM; 4.9% of 22,000 active; AID 651903; in the data active = activity score above about 55%; inconclusive = no clear call, values can overlap the other calls;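 also: parasites and compound incubated about four days before reading; 0% = median of neutral control wells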
A1 apoptosis 2 = blocks A1, raising caspase activity; 24,000 tested, under 10 active; AID 2465; MEF A1-2A-BIM cells, caspase-Glo luminescence, 3 h; percent of clofoctol response, DMSO zero; caspase activation, % (concentration not given with the values); in the data active = caspase activation above about 5.9%; inconclusive = no clear call, values can overlap the other calls; inactive = below about 2.2%
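Test system – A1-2A-BIM-expressing MEF cells · Input – 2500 cells/well · Medium – RPMI-1640 growth medium with 10% FBS · Compound dosing – 50 nL pinned compound · Timing – 3 h compound exposure at 37 °C · Technique – Caspase-Glo luminescence (DEVD substrate) · Evaluation – Caspase-3/7 activity from luminescence increase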
INS-1E rescue = INS-1E beta cell protection from cytokine death | INS-1E cytokine-induced death, ATP luminescence, 48 h; normalised: neutral wells 0, positive control 100 | 0.1% of 20,000 active | AID 488910 | protection from cytokine-induced ATP loss, % at 10 µM;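 active = mean replicate protection from cytokine-induced ATP loss at least 50% and at least 75% of replicates each reaching 50%; inconclusive = meets only one of the two criteria, mean or replicate share; inactive = fails both the mean and replicate share criteria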
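Assay system: INS-1E rat cells / Quantity: 8000 cells per well / Medium: RPMI without phenol red, 5% FBS / Probe or stimulus: three-cytokine cocktail (IFN-γ, TNF-α, IL-1β) / Dosing: one compound concentration, pin transfer / Timing: 48 h co-treatment, 10 min post-lysis read / Technique: CellTiter-Glo luminescence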
* = called active by the depositor; u = inconclusive; x = not tested or not shown.

SMILES | T cruzi HTS | A1 apoptosis 2 | INS-1E rescue
C[C@H]1CN([C@@H](C)CO)C(=O)c2cccc(NC(=O)c3cnccn3)c2O[C@@H]1CN(C)Cc1ccc(C(=O)Nc2ccccc2N)cc1 | u | 0 | -14
C[C@H]1CN([C@@H](C)CO)C(=O)c2cccc(NC(=O)c3nc4ccccc4s3)c2O[C@H]1CN(C)Cc1ccc(Oc2ccccc2)cc1 | 68* | 0 | -24
C[C@@H]1CCCCO[C@@H](CN(C)Cc2ccc(Cl)c(Cl)c2)[C@@H](C)CN([C@H](C)CO)C(=O)c2cc(NC(=O)Cc3ccccc3)ccc2O1 | 64* | 0 | -45
C[C@@H]1CN([C@@H](C)CO)C(=O)c2cccc(NC(=O)c3ccc(-c4nccs4)cc3)c2O[C@@H]1CN(C)Cc1ccc(C(F)(F)F)cc1 | 70* | 1 | -65
C[C@H]1CN([C@@H](C)CO)C(=O)Cc2cc(NC(=O)Nc3cccc4ccccc34)ccc2O[C@@H]1CN(C)Cc1ccc(-c2ccccc2)cc1 | 58* | 0 | -7
C[C@@H]1CN([C@H](C)CO)C(=O)c2cc(NC(=O)Nc3ccc(C(F)(F)F)cc3)ccc2O[C@H]1CN(C)Cc1ccc(C(=O)Nc2ccccc2N)cc1 | 57* | 0 | -13
C[C@@H]1CCCCO[C@H](CN(C)C(=O)Nc2ccc(C(F)(F)F)cc2)[C@@H](C)CN([C@H](C)CO)C(=O)c2cc(NC(=O)C3CCCCC3)ccc2O1 | 72* | x | -28
C[C@@H]1CN([C@H](C)CO)C(=O)c2cc(NC(=O)Nc3ccc(C(F)(F)F)cc3)ccc2O[C@@H]1CN(C)CC1CCCCC1 | 48 | x | -7
C[C@H](CO)N1C[C@H](C)[C@@H](CN(C)Cc2ccc(Cl)c(Cl)c2)Oc2c(NC(=O)Nc3ccc(F)cc3)cccc2C1=O | 18 | 0 | -23
C[C@@H]1CN([C@H](C)CO)C(=O)c2cc(NS(=O)(=O)c3ccc(F)cc3)ccc2O[C@@H]1CN(C)Cc1ccc(C(F)(F)F)cc1 | 24 | x | -6
C[C@@H]1CN([C@@H](C)CO)C(=O)c2cc(NC(=O)NC3CCCCC3)ccc2O[C@@H]1CN(C)C | -16 | 0 | x
O=C(NO)c1cccc(C(=O)N/N=C/c2ccccc2OCCO)c1 | -13 | -1 | 10
C[C@@H]1CN([C@@H](C)CO)C(=O)Cc2cc(NC(=O)Cc3ccccc3)ccc2O[C@H]1CN(C)Cc1ccc(-c2ccccc2)cc1 | x | 1 | x
N#Cc1ccc(/C=N/NC(=O)c2ccc(C(=O)NO)cc2)cc1 | 2 | x | 10
C[C@@H]1CN([C@H](C)CO)C(=O)Cc2cc(NC(=O)Nc3ccc(C(F)(F)F)cc3)ccc2O[C@H]1CN(C)Cc1ccncc1 | -10 | 1 | 16
C[C@H](CO)N1C[C@H](C)[C@H](CN(C)Cc2cccc(C(F)(F)F)c2)Oc2ncc(C#Cc3ccccc3)cc2C1=O | 84* | 1 | x
C[C@@H]1CN([C@H](C)CO)C(=O)c2cc(NS(=O)(=O)c3cccs3)ccc2O[C@H]1CN(C)Cc1ccc2c(c1)OCO2 | -8 | 1 | 3
C[C@H](CO)N1C[C@H](C)[C@H](CN(C)S(=O)(=O)c2ccccc2)Oc2ncc(C#Cc3ccccc3)cc2C1=O | 48 | 1 | x
C[C@@H]1CN([C@H](C)CO)C(=O)Cc2cc(NC(=O)Nc3cccc4ccccc34)ccc2O[C@@H]1CN(C)C(=O)Nc1ccc(C(F)(F)F)cc1 | 26 | x | -6
C[C@@H]1CCCCO[C@H](CN(C)CC2CCCCC2)[C@@H](C)CN([C@H](C)CO)C(=O)c2cc(NC(=O)Nc3ccc(C(F)(F)F)cc3)ccc2O1 | 70* | 1 | -59
C[C@@H]1CN([C@@H](C)CO)C(=O)Cc2cc(NC(=O)CCC(F)(F)F)ccc2O[C@@H]1CN(C)Cc1ccc(C(=O)Nc2ccccc2N)cc1 | 68* | x | -7
C[C@H](CO)N1C[C@H](C)[C@H](CN(C)Cc2ccccc2)Oc2c(NC(=O)c3nc4ccccc4s3)cccc2C1=O | 49 | 1 | -26
COc1ccc(C#Cc2cnc3c(c2)C(=O)N([C@H](C)CO)C[C@H](C)[C@H](CN(C)Cc2cccc(C(F)(F)F)c2)O3)cc1OC | 84* | 0 | x
C[C@H]1CN([C@@H](C)CO)C(=O)c2cccc(NC(=O)c3ccncc3)c2O[C@@H]1CN(C)Cc1ccc(C(=O)O)cc1 | -14 | 0 | 17
COc1ccc(S(=O)(=O)Nc2ccc3c(c2)CC(=O)N([C@H](C)CO)C[C@@H](C)[C@@H](CN(C)Cc2ccc(Oc4ccccc4)cc2)O3)cc1 | 70* | 0 | -29
SMILES | T cruzi HTS | A1 apoptosis 2 | INS-1E rescue
Cc1ccc(S(=O)(=O)Nc2ccc3c(c2)C(=O)N([C@H](C)CO)C[C@@H](C)[C@H](CN(C)Cc2ccc(C(=O)O)cc2)O3)cc1 | -25 | x | 5
C[C@H](CO)N1C[C@H](C)[C@H](CN(C)Cc2ccc(Oc3ccccc3)cc2)Oc2ccc(NC(=O)Cc3cn(C)c4ccccc34)cc2CC1=O | 19 | x | -23
COc1ccc(NC(=O)Nc2ccc3c(c2)CC(=O)N([C@H](C)CO)C[C@@H](C)[C@H](CN(C)Cc2ccc(Cl)c(Cl)c2)O3)cc1 | u | x | -29
C[C@@H]1CN([C@H](C)CO)C(=O)Cc2cc(NC(=O)Nc3cccc4ccccc34)ccc2O[C@@H]1CN(C)Cc1ccc2c(c1)OCO2 | 71* | x | -34
COc1ccc(NC(=O)Nc2ccc3c(c2)C(=O)N([C@H](C)CO)C[C@H](C)[C@H](CN(C)Cc2ccc(Cl)c(Cl)c2)OCCCC[C@@H](C)O3)cc1 | 64* | x | -28
C[C@@H]1CN([C@H](C)CO)C(=O)c2cccc(NC(=O)CCCCCC(=O)Nc3ccccc3N)c2O[C@H]1CN(C)Cc1ccccc1 | x | -1 | x
C[C@@H]1CN([C@H](C)CO)C(=O)c2cccc(NC(=O)C3CCOCC3)c2O[C@H]1CN(C)C(=O)Nc1cccc2ccccc12 | -19 | -1 | 10
COc1ccc(S(=O)(=O)Nc2ccc3c(c2)C(=O)N([C@H](C)CO)C[C@H](C)[C@@H](CN(C)Cc2ccc(Cl)c(Cl)c2)OCCCC[C@@H](C)O3)cc1 | 73* | -1 | -69
CC(C)(C)OC(=O)NC1(/C=N/NC(=O)CCCCCCC(=O)NO)CCCC1 | x | 0 | x
CNC[C@@H]1Oc2ccc(NC(=O)NC3CCCCC3)cc2CC(=O)N([C@H](C)CO)C[C@H]1C | -20 | x | 12
C[C@@H]1CN([C@H](C)CO)C(=O)c2cccc(NC(=O)c3nc4ccccc4s3)c2O[C@@H]1CN(C)Cc1ccc(Cl)c(Cl)c1 | 8 | x | -28
C=CC[C@]1(C(=O)N2CCCCC2)N=C(c2ccc(OCCCO)cc2)O[C@H]1c1ccccc1 | x | 0 | x
C[C@@H]1CCCCO[C@H](CN(C)Cc2ccc(Cl)c(Cl)c2)[C@@H](C)CN([C@H](C)CO)C(=O)c2cc(NS(=O)(=O)c3ccc(Cl)cc3)ccc2O1 | 64* | -2 | -14
COc1ccc([Si](C)(C)[C@H]2[C@H](CCn3cc(CCO)nn3)O[C@@]3(C(=O)N(Cc4ccc(N5CCOC5=O)cc4)c4ccccc43)[C@@H]2C)cc1 | x | 0 | x
C[C@@H]1CN([C@H](C)CO)C(=O)c2cc(NS(=O)(=O)c3ccccc3)ccc2O[C@H]1CN(C)Cc1ccc(C(=O)Nc2ccccc2N)cc1 | -26 | x | -22
C[C@@H]1CN([C@@H](C)CO)C(=O)Cc2cc(NS(=O)(=O)c3ccc(Cl)cc3)ccc2O[C@@H]1CN(C)Cc1ccccc1 | 35 | -1 | -8
O=C(CCCCCCC(=O)NN=C1CCCC1)NO | x | 0 | x
